Source: ChEMBL document CHEMBL4004830 (J Med Chem, 2017)

Legend:
MV4-11 [1] = test: Growth inhibition of human MV4-11 cells after 72 hrs by resazurin assay; assay type: functional; conditions: MV4-11, 72 h
In short: (§1)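 72 h antiproliferation assay, resazurin read-out for MV4-11 and MTT read-out for MDA-MB-453; values from at least two replicates.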

MDA-MB-453 = test: Growth inhibition of human MDA-MB-453 cells after 72 hrs by MTT assay; assay type: functional; conditions: MDA-MB-453, 72 h; in short: as §1
MCF7 = test: Growth inhibition of human MCF7 cells after 72 hrs by resazurin or MTT assay; assay type: functional; conditions: MCF7, 72 h
MDA-MB-468 = test: Growth inhibition of human MDA-MB-468 cells after 72 hrs by resazurin or MTT assay; assay type: functional; conditions: MDA-MB-468, 72 h
MOLM-13 = test: Growth inhibition of human MOLM13 cells after 72 hrs by resazurin or MTT assay; assay type: functional; conditions: MOLM-13, 72 h
NB-4 = test: Growth inhibition of human NB4 cells after 72 hrs by resazurin or MTT assay; assay type: functional; conditions: NB-4, 72 h
[2] = Growth inhibition of human M229 cells after 72 hrs by resazurin or MTT assay; assay type: functional; conditions: M229, 72 h
[3] = Growth inhibition of human M238 cells after 72 hrs by resazurin or MTT assay; assay type: functional; conditions: M238, 72 h
[4] = Growth inhibition of human M249 cells after 72 hrs by resazurin or MTT assay; assay type: functional; conditions: M249, 72 h
[5] = Growth inhibition of human M249R cells after 72 hrs by resazurin or MTT assay; assay type: functional; conditions: M249, 72 h
A2780 = test: Growth inhibition of human A2780 cells after 72 hrs by resazurin or MTT assay; assay type: functional; conditions: A2780, 72 h
DU-145 = test: Growth inhibition of human DU145 cells after 72 hrs by resazurin or MTT assay; assay type: functional; conditions: DU-145, 72 h
LNCaP C4-2B = test: Growth inhibition of human C4-2B cells after 72 hrs by resazurin or MTT assay; assay type: functional
PC-3 = test: Growth inhibition of human PC3 cells after 72 hrs by resazurin or MTT assay; assay type: functional; conditions: PC-3, 72 h
[6] = Growth inhibition of nontransformed human BPH1 cells after 72 hrs by resazurin or MTT assay; assay type: cell-based; conditions: BPH-1 cells (nontransformed)
[7] = Growth inhibition of human MRC5 cells after 72 hrs by resazurin or MTT assay; assay type: cell-based
MV4-11 [8] = test: Cell cycle arrest in human MV4-11 cells assessed as accumulation at sub-G1 phase at GI50 after 24 hrs by propidium iodide staining based flow cytometry (reference value: 0.91%); assay type: functional
In short: (§2)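 MV4-11 cells were treated with increasing concentrations for 24 h. Cells were then harvested, fixed and stained with propidium iodide before flow cytometric cell cycle analysis.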

MV4-11 [9] = test: Cell cycle arrest in human MV4-11 cells assessed as accumulation at G1 phase at GI50 after 24 hrs by propidium iodide staining based flow cytometry (reference value: 58.99%); assay type: functional; in short: as §2
MV4-11 [10] = test: Cell cycle arrest in human MV4-11 cells assessed as accumulation at S phase at GI50 after 24 hrs by propidium iodide staining based flow cytometry (reference value: 21.97%); assay type: functional; in short: as §2
MV4-11 [11] = test: Cell cycle arrest in human MV4-11 cells assessed as accumulation at G2/M phase at GI50 after 24 hrs by propidium iodide staining based flow cytometry (reference value: 18.11%); assay type: functional; in short: as §2
MV4-11 [12] = test: Cell cycle arrest in human MV4-11 cells assessed as accumulation at sub-G1 phase at 5 times GI50 after 24 hrs by propidium iodide staining based flow cytometry (reference value: 0.91%); assay type: functional; in short: as §2
MV4-11 [13] = test: Cell cycle arrest in human MV4-11 cells assessed as accumulation at G1 phase at 5 times GI50 after 24 hrs by propidium iodide staining based flow cytometry (reference value: 58.99%); assay type: functional; in short: as §2
MV4-11 [14] = test: Cell cycle arrest in human MV4-11 cells assessed as accumulation at S phase at 5 times GI50 after 24 hrs by propidium iodide staining based flow cytometry (reference value: 21.97%); assay type: functional; in short: as §2
MV4-11 [15] = test: Cell cycle arrest in human MV4-11 cells assessed as accumulation at sub-G1 phase at 10 times GI50 after 24 hrs by propidium iodide staining based flow cytometry (reference value: 0.91%); assay type: functional; in short: as §2
MV4-11 [16] = test: Cell cycle arrest in human MV4-11 cells assessed as accumulation at G1 phase at 10 times GI50 after 24 hrs by propidium iodide staining based flow cytometry (reference value: 58.99%); assay type: functional; in short: as §2
MV4-11 [17] = test: Cell cycle arrest in human MV4-11 cells assessed as accumulation at S phase at 10 times GI50 after 24 hrs by propidium iodide staining based flow cytometry (reference value: 21.97%); assay type: functional; in short: as §2
MV4-11 [18] = test: Cell cycle arrest in human MV4-11 cells assessed as accumulation at G2/M phase at 10 times GI50 after 24 hrs by propidium iodide staining based flow cytometry (reference value: 18.11%); assay type: functional; in short: as §2
MV4-11 [19] = test: Induction of apoptosis in human MV4-11 cells assessed as viable cells at GI50 after 24 hrs by annexin V/propidium iodide staining based flow cytometry (reference value: 93.05%); assay type: functional
MV4-11 [20] = test: Induction of apoptosis in human MV4-11 cells assessed as early apoptotic cells at GI50 after 24 hrs by annexin V/propidium iodide staining based flow cytometry (reference value: 2.01%); assay type: functional
MV4-11 [21] = test: Induction of apoptosis in human MV4-11 cells assessed as late apoptotic cells at GI50 after 24 hrs by annexin V/propidium iodide staining based flow cytometry (reference value: 4.87%); assay type: functional
MV4-11 [22] = test: Induction of apoptosis in human MV4-11 cells assessed as necrotic cells at GI50 after 24 hrs by annexin V/propidium iodide staining based flow cytometry (reference value: 0.06%); assay type: functional
MV4-11 [23] = test: Induction of apoptosis in human MV4-11 cells assessed as viable cells at 5 times GI50 after 24 hrs by annexin V/propidium iodide staining based flow cytometry (reference value: 93.05%); assay type: functional
MV4-11 [24] = test: Induction of apoptosis in human MV4-11 cells assessed as early apoptotic cells at 5 times GI50 after 24 hrs by annexin V/propidium iodide staining based flow cytometry (reference value: 2.01%); assay type: functional
MV4-11 [25] = test: Induction of apoptosis in human MV4-11 cells assessed as late apoptotic cells at 5 times GI50 after 24 hrs by annexin V/propidium iodide staining based flow cytometry (reference value: 4.87%); assay type: functional
MV4-11 [26] = test: Induction of apoptosis in human MV4-11 cells assessed as necrotic cells at 5 times GI50 after 24 hrs by annexin V/propidium iodide staining based flow cytometry (reference value: 0.06%); assay type: functional
MV4-11 [27] = test: Induction of apoptosis in human MV4-11 cells assessed as viable cells at 10 times GI50 after 24 hrs by annexin V/propidium iodide staining based flow cytometry (reference value: 93.05%); assay type: functional
MV4-11 [28] = test: Induction of apoptosis in human MV4-11 cells assessed as early apoptotic cells at 10 times GI50 after 24 hrs by annexin V/propidium iodide staining based flow cytometry (reference value: 2.01%); assay type: functional
MV4-11 [29] = test: Induction of apoptosis in human MV4-11 cells assessed as late apoptotic cells at 10 times GI50 after 24 hrs by annexin V/propidium iodide staining based flow cytometry (reference value: 4.87%); assay type: functional
MV4-11 [30] = test: Induction of apoptosis in human MV4-11 cells assessed as necrotic cells at 10 times GI50 after 24 hrs by annexin V/propidium iodide staining based flow cytometry (reference value: 0.06%); assay type: functional

In the case of `CC(=O)c1c(C)c2cnc(Nc3ccc(N4CCNCC4)cn3)nc2n(C2CCCC2)c1=O` [PALBOCICLIB], the GI50 (MV4-11 [1]) is reported as 50 nM, the GI50 (MDA-MB-453) is reported as 326 nM and the GI50 (MCF7) is reported as 557 nM. For the same compound, the GI50 (MDA-MB-468) was 5960 nM, the GI50 (MOLM-13) was 62 nM and the GI50 (NB-4) was 66 nM. The GI50 [2] was 1220 nM, the GI50 [3] was 1970 nM and the GI50 [4] was 1990 nM. The GI50 [5] was 2960 nM, the GI50 (A2780) was 32 nM and the GI50 (DU-145) was 5790 nM. The GI50 (LNCaP C4-2B) was 4150 nM, the GI50 (PC-3) was 71 nM and the GI50 at 72 h [6] was 7440 nM. It also gave a GI50 at 72 h [7] of over 10000 nM, an Activity (MV4-11 [8]) of 1.32% and an Activity (MV4-11 [9]) of 75.13%. The Activity (MV4-11 [10]) was 12.18%, the Activity (MV4-11 [11]) was 11.49% and the Activity (MV4-11 [12]) was 1.81%. It also gave an Activity (MV4-11 [13]) of 88.99%, an Activity (MV4-11 [14]) of 5.07% and an Activity (MV4-11 [15]) of 1.72%. For the same compound, the Activity (MV4-11 [16]) was 89.5%, the Activity (MV4-11 [17]) was 4.67% and the Activity (MV4-11 [18]) was 4.12%. It also gave an Activity (MV4-11 [19]) of 90.99%, an Activity (MV4-11 [20]) of 2.54% and an Activity (MV4-11 [21]) of 6.28%. For the same compound, the Activity (MV4-11 [22]) was 0.17%, the Activity (MV4-11 [23]) was 90.49% and the Activity (MV4-11 [24]) was 2.14%. It also gave an Activity (MV4-11 [25]) of 7.16%, an Activity (MV4-11 [26]) of 0.21% and an Activity (MV4-11 [27]) of 89.91%. It also gave an Activity (MV4-11 [28]) of 2.31%, an Activity (MV4-11 [29]) of 7.65% and an Activity (MV4-11 [30]) of 0.12%.
`Cc1nc(NC2CCCC2)sc1-c1ccnc(Nc2ccc(N3CCOCC3)cn2)n1` gave a GI50 (MV4-11 [1]) of 209 nM, a GI50 (MDA-MB-453) of 3680 nM and a GI50 (MCF7) of 1890 nM. The GI50 (MDA-MB-468) was over 10000 nM, the GI50 (MOLM-13) was 385 nM and the GI50 (NB-4) was 681 nM. It also gave a GI50 [2] of 150 nM, a GI50 [3] of 2200 nM and a GI50 [4] of 82 nM. For the same compound, the GI50 [5] was 38 nM, the GI50 (A2780) was 58 nM and the GI50 (DU-145) was over 10000 nM. The GI50 (LNCaP C4-2B) was over 10000 nM, the GI50 (PC-3) was 150 nM and the GI50 at 72 h [6] was over 10000 nM. For the same compound, the GI50 at 72 h [7] was over 10000 nM, the Activity (MV4-11 [8]) was 3.43% and the Activity (MV4-11 [9]) was 63.57%. It also gave an Activity (MV4-11 [10]) of 17.77%, an Activity (MV4-11 [11]) of 15.3% and an Activity (MV4-11 [12]) of 4.09%. For the same compound, the Activity (MV4-11 [13]) was 71.66%, the Activity (MV4-11 [14]) was 13.85% and the Activity (MV4-11 [15]) was 2.6%. It also gave an Activity (MV4-11 [16]) of 81.18%, an Activity (MV4-11 [17]) of 10.53% and an Activity (MV4-11 [18]) of 5.75%. It also gave an Activity (MV4-11 [19]) of 92.71%, an Activity (MV4-11 [20]) of 2.33% and an Activity (MV4-11 [21]) of 4.9%. It also gave an Activity (MV4-11 [22]) of 0.06%, an Activity (MV4-11 [23]) of 90.43% and an Activity (MV4-11 [24]) of 2.37%. For the same compound, the Activity (MV4-11 [25]) was 7.03%, the Activity (MV4-11 [26]) was 0.16% and the Activity (MV4-11 [27]) was 89.53%. It also gave an Activity (MV4-11 [28]) of 2.83%, an Activity (MV4-11 [29]) of 7.27% and an Activity (MV4-11 [30]) of 0.35%.
